Data set [1] has as its system Pseudomonas aeruginosa. As to the kind of experiment: Antimicrobial activity against Pseudomonas aeruginosa ATCC 27853 after 24 hrs by two-fold serial dilution method. The format is functional.
The subject of data set [2] is Pseudomonas aeruginosa. Nature of the data set: Antimicrobial activity against Pseudomonas aeruginosa after 24 hrs by two-fold serial dilution method. The format is functional, organism-based.
Data set [3] concerns Acinetobacter baumannii. As to the kind of experiment: Antimicrobial activity against Acinetobacter baumannii after 24 hrs by two-fold serial dilution method. The data set is classed as functional, organism-based.
Data set [4] relates to Enterococcus faecalis. Nature of the data set: Antimicrobial activity against Enterococcus faecalis after 24 hrs by two-fold serial dilution method. The data set is classed as functional.
In data set [5] the test system is Staphylococcus aureus. As to the kind of experiment: Antimicrobial activity against methicillin-resistant Staphylococcus aureus after 24 hrs by two-fold serial dilution method. The data set is classed as functional, organism-based.
The test system of data set [6] is Staphylococcus aureus. As to the kind of experiment: Antimicrobial activity against Staphylococcus aureus after 24 hrs by two-fold serial dilution method. The data set is classed as functional, organism-based.
Data set [7] has as its system Klebsiella pneumoniae. As to the kind of experiment: Antimicrobial activity against Klebsiella pneumoniae after 24 hrs by two-fold serial dilution method. The format is functional, organism-based.
For data set [8], the system named is Staphylococcus aureus. Nature of the data set: Antimicrobial activity against Staphylococcus aureus ATCC 25923 after 24 hrs by two-fold serial dilution method. The data set is classed as functional, organism-based.
The test system of data set [9] is Escherichia coli. As to the kind of experiment: Antimicrobial activity against Escherichia coli ATCC 25922 after 24 hrs by two-fold serial dilution method. The format is functional, organism-based.
The test system of data set [10] is Escherichia coli. Nature of the data set: Antimicrobial activity against Escherichia coli after 24 hrs by two-fold serial dilution method. The format is functional, organism-based.
The test system of data set [11] is Staphylococcus aureus. As to the kind of experiment: Antimicrobial activity against Staphylococcus aureus ATCC 29213 after 24 hrs by two-fold serial dilution method. The format is functional, organism-based.
Data set [12] concerns Acinetobacter baumannii. As to the kind of experiment: Antimicrobial activity against Acinetobacter baumannii after 24 hrs under pH 4 to 11 by two-fold serial dilution method. The format is functional, organism-based.
In data set [13] the test system is Pseudomonas aeruginosa. Nature of the data set: Antimicrobial activity against Pseudomonas aeruginosa after 24 hrs under pH 4 to 11 by two-fold serial dilution method. The format is functional, organism-based.
Data set [14] relates to Pseudomonas aeruginosa. As to the kind of experiment: Antimicrobial activity against Pseudomonas aeruginosa ATCC 27853 after 24 hrs under pH 4 to 11 by two-fold serial dilution method. The format is functional, organism-based.
Data set [15] has as its system Staphylococcus aureus. As to the kind of experiment: Antimicrobial activity against Staphylococcus aureus ATCC 29213 after 24 hrs under pH 4 to 11 by two-fold serial dilution method. The format is functional, organism-based.
Data set [16] concerns Escherichia coli. As to the kind of experiment: Antimicrobial activity against Escherichia coli ATCC 25922 after 24 hrs under pH 4 to 11 by two-fold serial dilution method. The format is functional, organism-based.
Data set [17] has as its system Enterococcus faecalis. As to the kind of experiment: Antimicrobial activity against Enterococcus faecalis after 24 hrs under pH 4 to 11 by two-fold serial dilution method. The format is functional, organism-based.
Data set [18] concerns Staphylococcus aureus. As to the kind of experiment: Antimicrobial activity against Staphylococcus aureus ATCC 25923 after 24 hrs under pH 4 to 11 by two-fold serial dilution method. The format is functional, organism-based.
In data set [19] the test system is Staphylococcus aureus. As to the kind of experiment: Antimicrobial activity against Staphylococcus aureus after 24 hrs under pH 4 to 11 by two-fold serial dilution method. The format is functional, organism-based.
For data set [20], the system named is Staphylococcus aureus. Nature of the data set: Antimicrobial activity against methicillin-resistant Staphylococcus aureus after 24 hrs under pH 4 to 11 by two-fold serial dilution method. The format is functional, organism-based.
Data set [21] is described as follows: Solubility of the compound in water. The note with it: buffer. The format is physicochemical.
Data set [22] deals with Klebsiella pneumoniae. Nature of the data set: Antimicrobial activity against Klebsiella pneumoniae after 24 hrs under pH 4 to 11 by two-fold serial dilution method. The data set is classed as functional, organism-based.
For data set [23], the system named is Escherichia coli. As to the kind of experiment: Antimicrobial activity against Escherichia coli after 24 hrs under pH 4 to 11 by two-fold serial dilution method. The data set is classed as functional, organism-based.
Data set [24] concerns Enterococcus faecalis. As to the kind of experiment: Antimicrobial activity against Enterococcus faecalis assessed as ratio of MIC after and before […] measured at 24 hrs interval for 16 days by two-fold serial dilution method. The format is functional.
Data set [25] relates to Candida parapsilosis. Nature of the data set: Antifungal activity against Candida parapsilosis ATCC 22019 after 24 hrs by two-fold serial dilution method. The data set is classed as functional.
In data set [26] the test system is Aspergillus fumigatus. As to the kind of experiment: Antifungal activity against Aspergillus fumigatus after 24 hrs by two-fold serial dilution method. The data set is classed as functional.
Data set [27] deals with DNA. As to the kind of experiment: Binding affinity to Enterococcus faecalis DNA assessed as DNA intercalation by neutral red dye based spectrofluorimetric method. The format is nucleic-acid assay. An outline of the steps: (§1)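 Genomic DNA was isolated from drug-resistant E. faecalis strains and examined in vitro with the compound by UV–vis absorption and by neutral red fluorescence spectroscopy.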

In data set [28] the test system is DNA. As to the kind of experiment: Binding affinity to Enterococcus faecalis DNA assessed as DNA intercalation by UV-vis absorption spectrophotometric method. The data set is classed as nucleic-acid assay. An outline of the steps: as §1
For data set [29], the system named is Enterococcus faecalis. Nature of the data set: Antimicrobial activity against Enterococcus faecalis after 11 passages measured at 24 hrs interval for 16 days by two-fold serial dilution method. The format is functional.
Data set [30] deals with Enterococcus faecalis. Nature of the data set: Bactericidal activity against Enterococcus faecalis assessed as log reduction in bacterial colonies at 4 times MIC measured within 1 hr by time-kill assay. The format is functional. In outline: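 Viable counts of E. faecalis were expressed as log CFU/mL and followed over the first hour of exposure at 4 × MIC. A positive-control drug was run alongside.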

The nature of data set [31]: Cytotoxicity against mouse RAW264.7 cells assessed as cell viability at 128 ug/ml after 24 hrs by MTT assay relative to control. The data set is classed as cell-based. The note with it: read-out: Activity. In outline: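 Normal mouse macrophage RAW264.7 cells were exposed to the compound up to 128 μg/mL for 24 h, and viability was read by MTT. Each bar is the mean of three parallels, with error bars of one standard deviation.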

The subject of data set [32] is Enterococcus faecalis. Nature of the data set: Induction of membrane disruption in Enterococcus faecalis at 12 times MIC measured every 10 mins for 60 mins by propidium iodide staining based fluorescence assay. The data set is classed as functional, organism-based. An outline of the steps:
(§2)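 Membrane permeabilization was tracked by propidium iodide, which enters compromised cells and fluoresces on binding DNA. Fluorescence of bacteria with compound plus PI was recorded over 60 min, against two control groups. Strains were E. faecalis and E. coli ATCC 25922.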

Data set [33] relates to Escherichia coli. As to the kind of experiment: Induction of membrane disruption in Escherichia coli ATCC 25922 at 12 times MIC measured every 10 mins for 60 mins by propidium iodide staining based fluorescence assay. The format is functional, organism-based. In outline: as §2

Each structure is given as a SMILES string. In brackets after ≈: the same amount, converted by molar mass. Activity calls are given as the source filed them.

As a reminder, the MIC is the smallest concentration in the dilution series that meets the test's criterion for growth inhibition.

As for `Cc1ncc([N+](=O)[O-])n1CC(O)Cn1c2ccc(Br)cc2c2cc(Br)ccc21` (centres undefined), inhibition of growth in [1] (ATCC 27853, 24 h) (MIC) required 32 µg/mL (≈ 63 µM).

As to `OC(Cn1cncn1)Cn1c2ccccc2c2ccc(Br)cc21` (centres undefined), the outcome in data set [2], in [3], in [4], in data set [5], in data set [6] and in [7] was Active. The outcome in data set [8], in data set [9], in data set [10], in [1] and in data set [11] was Active.

In the case of `OC(Cn1cncn1)Cn1c2ccccc2c2cc(I)ccc21` (centres undefined), the result in data set [2], in data set [3], in [4], in data set [5], in data set [6] and in data set [7] was Active. Moreover, the result in [8], in data set [9], in data set [10], in [1] and in data set [11] was Active.

With `O=[N+]([O-])c1cn(CC(O)Cn2c3ccccc3c3ccccc32)cn1` (centres undefined), the result in data set [2], in data set [3], in data set [4], in data set [5], in data set [6] and in [7] was Active. In addition, the result in data set [8], in data set [9], in data set [10], in data set [1] and in data set [11] was Active.

As to `Cc1nccn1CC(O)Cn1c2ccccc2c2ccccc21` (centres undefined), the result in data set [2], in [3], in data set [4], in [5], in data set [6] and in data set [7] was Active. In addition, the outcome in [8], in data set [9], in data set [10], in data set [1] and in [11] was Active.

`OC(Cn1cncn1)Cn1c2ccccc2c2ccccc21` (centres undefined): the outcome in [2], in data set [3], in data set [4], in data set [5], in data set [6] and in data set [7] was Active. Also, the outcome in data set [8], in data set [9], in data set [10], in data set [1] and in [11] was Active.

In the case of `Cc1ncc([N+](=O)[O-])n1CC(O)Cn1c2ccccc2c2ccccc21` (centres undefined), the outcome in [12], in [13], in data set [2], in data set [14], in data set [3] and in [15] was Active. For the same compound, the result in [16], in data set [17], in data set [18], in data set [4], in data set [5] and in [19] was Active. For the same compound, the outcome in data set [6], in data set [20], in data set [7], in [22], in [8] and in data set [9] was Active. Besides, the result in data set [10], in [1], in [11] and in data set [23] was Active. In addition, the solubility result in [21] is “Soluble”.

Take `CCn1cc(C(=O)O)c(=O)c2cc(F)c(N3CCNCC3)cc21` [NORFLOXACIN]: the Ratio in [24] was 16. The result in [4], in [9] and in [11] was Active.

In the case of `OC(Cn1cncn1)(Cn1cncn1)c1ccc(F)cc1F`, the outcome in [25] and in data set [26] was Active.

With `OC(Cn1cncn1)Cn1c2ccc(Br)cc2c2cc(Br)ccc21` (centres undefined), the result in data set [2], in [3], in [4], in [5], in [6] and in data set [7] was Active. The outcome in data set [8], in [9], in data set [10], in data set [1] and in data set [11] was Active.

In the case of `CC(C)(C)c1ccc2c(c1)c1cc(C(C)(C)C)ccc1n2CC(O)Cn1cncn1` (centres undefined), the outcome in [2], in [3], in [4], in data set [5], in data set [6] and in [7] was Active. The outcome in [8], in data set [9], in [10], in data set [1] and in data set [11] was Active.

Consider `OC(Cn1cncn1)Cn1c2ccc(Cl)cc2c2cc(Cl)ccc21` (centres undefined), for which the result in data set [27], in [28], in data set [2], in data set [3], in data set [5] and in data set [6] was Active. Besides, the outcome in [32], in [7], in [8], in data set [9], in data set [10] and in [1] was Active. Further, the outcome in [33] and in [11] was Active. In addition, the minimum inhibitory concentration (MIC) is 2 to 8 µg/mL (≈ 5.54 to 22.1 µM) in data set [29]; 4 µg/mL (≈ 11.1 µM) in data set [25] (Lodderomyces parapsilosis, ATCC 22019, 24 h); 2 µg/mL (≈ 5.54 µM) in data set [4]; 32 µg/mL (≈ 88.6 µM) in data set [26]. In addition, the Activity in [30] is on record as over 3 log10CFU/ml. For the same compound, the viability at 24 h, 128 ug/ml in data set [31] was over 80%.

On to `OC(Cn1ccnc1-c1ccccc1)Cn1c2ccccc2c2ccccc21` (centres undefined), for which the outcome in [2], in data set [3], in [4], in [5], in data set [6] and in data set [7] was inactive. Besides, the result in [8], in data set [9], in data set [10], in data set [1] and in data set [11] was inactive.

With `OC(Cn1cncn1)Cn1c2ccccc2c2cc(Br)ccc21` (centres undefined), the outcome in data set [2], in data set [3], in [4], in data set [5], in data set [6] and in data set [7] was Active. For the same compound, the outcome in [8], in data set [9], in data set [10], in data set [1] and in data set [11] was Active.

The values are drawn from ChEMBL document CHEMBL4251702, “Potential Antimicrobial Isopropanol-Conjugated Carbazole Azoles as Dual Targeting Inhibitors of Enterococcus faecalis” (ACS Med Chem Lett, 2018).
